Drawing on ChEMBL document CHEMBL1926549, “First chemical feature-based pharmacophore modeling of potent retinoidal retinoic acid metabolism blocking agents (RAMBAs): identification of novel RAMBA scaffolds” (Eur J Med Chem, 2012), this text covers IC50 and inhibition for 25 molecules.

Tested on in the first assay: not listed separately
In words: Inhibition of CYP26 in hamster liver microsomes assessed as [11,12-[3H]ATRA metabolism treated 3 mins before [11,12,3H]ATRA addition measured after 30 mins by HPLC analysis. Also noted: species or system Cricetinae, Microsome.
Details: not given
What is called IC50 is the point on the concentration scale where inhibition reaches its midpoint. Turning to `COC(=O)/C=C(C)/C=C/C=C(C)/C=C/C1=C(C)C(n2ccnc2)CCC1(C)C` (racemic), the IC50 was determined as 0.009 nM.
On the same count and under the same terms, the figure for `CC1=C(/C=C/C(C)=C/C=C/C(C)=C/C(=O)n2ccnc2)C(C)(C)CCC1n1cncn1` (racemic) is 0.05 nM; for `CC1=C(/C=C/C(C)=C/C=C/C(C)=C/C(=O)O)C(C)(C)CCC1n1ccnc1` (racemic) it is 2.33 nM; for `CC1=C(/C=C/C(C)=C/C=C/C(C)=C/C(=O)O)C(C)(C)CCC1n1cncn1` (racemic) it is 5.84 nM.
With `COC(=O)/C=C(C)/C=C/C=C(C)/C=C/C1=C(C)C(n2cncn2)CCC1(C)C` (racemic), the concentration for half-maximal inhibition (IC50) stood at 2 nM.

Another assay deals with Cricetinae. The assay can be described thus: Inhibition of CYP26 in hamster liver microsomes assessed as [11,12-[3H]ATRA metabolism at 100 nM treated 3 mins before [11,12,3H]ATRA addition measured after 30 mins by HPLC analysis. As to conditions: Microsome. The method in brief: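 Hamster liver microsomes (500 μg/mL stock) were used in 0.1 M phosphate buffer, pH 7.4, with NADPH (20 mM stock), MgCl2 and BSA. Inhibitor at 100 nM in DMSO was preincubated for 3 min at 37 °C. [11,12-3H]-ATRA was then added at 20 μM and incubated 30 min under oxygen at 37 °C. The reaction was stopped with formic acid, extracted with ethyl acetate/methanol/BHA, and radiolabelled polar metabolites were quantified by HPLC.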
The term inhibition denotes how much of the control response was suppressed. Turning to `COC(=O)c1cc(OCC#CC#CCOc2ccc(O)c(C(=O)OC)c2)ccc1O`, the inhibition was determined as 17.9%.
Turning to `Cc1nc(N)nc(O)c1CCCNc1ccc(CCCCC(=O)CCl)cc1`, the inhibition turned out to be 42.8%.
`O=C(Nc1ccc(OCCCCCOc2ccccc2)cc1)C(F)(F)F`: the inhibition was determined as 34.8%.
Regarding `Cc1cc(CC(C)C2CCC(C)C(c3ccc(O)c(C)c3)C2)ccc1O` (stereo not given), the inhibition is 33.8%.
As for `C/C(=N\CCCCCC/N=C(\C)c1cc(O)ccc1O)c1cc(O)ccc1O`, the inhibition was 22.2%.
In the case of `CC(SCCCCCCCCCCSC(C)C(=O)O)C(=O)O` (stereo not given), the inhibition turned out to be 20.5%.
As to `O=C(Oc1ccc(CC/C=C/CCc2ccc(OC(=O)c3ccccc3)cc2)cc1)c1ccccc1`, the inhibition worked out at 30.4%.
Same read-out and setting: the figure for `COc1ccc(/C(C)=N/OC(=O)c2cc(OC)c(OC)c(OC)c2)cc1CSc1ccccn1` is 28.5%; for `CCOC(=O)/C=C(\C)NCCSSCCN/C(C)=C/C(=O)OCC` it is 54.7%; for `CCOc1cc(/C=N/N2CCN(/N=C/c3ccc(O)c(OCC)c3)CC2)ccc1O` it is 34.3%.
Turning to `Nc1nc(Cl)cc(NCCCCCCCCCCNc2cc(Cl)nc(N)n2)n1`, the inhibition was found to be 32.7%.
For `COC(=O)CCCCCc1ccc(Cc2ccc(CCCCCC(=O)OC)cc2)cc1`, the inhibition worked out at 31.4%.
For `Cc1nc(N)nc(O)c1CCCNc1ccc(CCCCC2(CCl)OCCO2)cc1`, the inhibition turned out to be 29.4%.
For the molecule `CCOC(=O)c1cnn(-c2ccc(Cc3ccc(-n4ncc(C(=O)OCC)c4C)cc3)cc2)c1C`, the inhibition came to 49.8%.
Regarding `COc1cc(/C=N/CCCC/N=C/c2cc(OC)c(OC)c(OC)c2)cc(OC)c1OC`, the inhibition was 27.3%.
For the molecule `C/C(=N\Cc1cccc(C/N=C(\C)c2ccccc2O)c1)c1ccccc1O`, the inhibition stood at 38.6%.
The same measure, in the same setting: the figure for `CCCCCCC(CCCCCCCCCCC(=O)OC(C)(C)C)OC(C)=O` (stereo not given) is 36.2%; for `CCOC(=O)CCCCCCCCCCCCCCCCC(=O)OCC` it is 29.5%.
As to `CNC(=S)N/N=C(\C)CCCCCCCCCCCC/C(C)=N/NC(=S)NC`, the inhibition was 21.2%.
Take `Nc1nc(Cl)cc(NCCCCCCCCNc2cc(Cl)nc(N)n2)n1`: the inhibition worked out at 18.1%.
